Test results from BindingDB's records for doi:10.1021/jm030003x (University of Alabama At Birmingham, 2003).

Target: T1, NH(3)-dependent NAD(+) synthetase (Bacillus subtilis (strain 168), UniProt P08164)
T1 sequence (P08164 whole entry): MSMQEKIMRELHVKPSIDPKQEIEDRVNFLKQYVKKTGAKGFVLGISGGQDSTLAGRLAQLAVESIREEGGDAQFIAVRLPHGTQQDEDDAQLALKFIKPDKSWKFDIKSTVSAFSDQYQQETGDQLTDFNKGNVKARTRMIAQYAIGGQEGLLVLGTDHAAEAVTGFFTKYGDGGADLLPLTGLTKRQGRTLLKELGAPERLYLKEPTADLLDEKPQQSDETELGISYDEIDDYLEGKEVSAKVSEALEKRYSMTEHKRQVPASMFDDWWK
Assay: Inhibitory activity against Bacillus subtilis NAD synthetase
In short: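 Purified recombinant B. subtilis NAD synthetase, 2.0 µg/mL. Coupled assay: the NAD formed is converted to NADH by yeast alcohol dehydrogenase (40 µg/mL) with 1% EtOH. Buffer is 58.5 mM HEPES pH 8.5 with NH4Cl, KCl, MgCl2, 0.1 mM NaAD, 0.2 mM ATP, 0.3% BOG and 2.5% DMSO. ATP starts the reaction, which runs 10 min and is stopped with guanidine·HCl. Read A340 and fluorescence 460 nm minus pre-ATP background. IC50 from % inhibition at six concentrations.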

Compound `CN[C@@H]1[C@@H](O)[C@@H](O[C@@H]2[C@@H](O)[C@H](O[C@H]3O[C@H]([C@@H](C)NC)CC[C@H]3N)[C@@H](N)C[C@H]2N)OC[C@]1(C)O` [GENTAMICIN] has an IC50 of over 1 µM.
